In ChEMBL document CHEMBL4038319, “Development of a Potent Inhibitor of the Plasmodium Proteasome with Reduced Mammalian Toxicity” (J Med Chem, 2017):

Assays:
HepG2 = assay: Cytotoxicity against human HepG2 cells harboring A16-CD81EGFP assessed as cell viability after 48 hrs by bioluminescence assay; type: cell-based; details: HepG2, 48 h
Summary of the method: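 HepG2-A16-CD81EGFP cells, 3 × 10^3 per well, seeded 24 h ahead in DMEM with 5% FBS. Viability read by bioluminescence after 48 h and fitted by four-parameter regression; puromycin control.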

Plasmodium falciparum [1] = assay: Antimalarial activity against asexual blood stage Plasmodium falciparum Dd2 infected in human erythrocytes after 72 hrs by SYBR green 1 dye based fluorescence assay; type: functional, cell-based; details: Dd2, 72 h
Plasmodium falciparum [2] = assay: Inhibition of early trophozoite stage Plasmodium falciparum 20S proteasome beta5 subunit using suc-LLVY-AMC as substrate at 95 nM after 4 hrs by fluorescence assay relative to control
Summary of the method: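 Sorbitol-synchronized early trophozoites at 5% parasitemia exposed to 95 nM inhibitor for 4 h, then washed and lysed. 15 μg total protein assayed with 25 μM Suc-LLVY-AMC in Tris pH 7.5/0.02% SDS buffer; AMC release compared against DMSO-treated cells.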

Plasmodium falciparum [3] = assay: Inhibition of schizont stage Plasmodium falciparum 20S proteasome beta5 subunit using suc-LLVY-AMC as substrate at 50 nM after 60 to 120 mins by fluorescence assay relative to control
Summary of the method: (§1)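 Pf20S enriched from asynchronous parasite lysate by two-step chromatography; human constitutive 20S from a commercial source. Enzymes at 0.29 nM with 25 μM Suc-LLE-AMC, Suc-LRR-AMC or Suc-LLVY-AMC in 20 mM Tris pH 7.5, 0.02% SDS. Inhibitor and substrate added together; AMC release rate (Ex 340/Em 465) taken from 60–120 min against DMSO.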

[4] = biological target: T1, Proteasome Macropain subunit MB1 (Homo sapiens, UniProt P28074); assay: Irreversible inhibition of human 20S proteasome beta5 subunit using suc-LLVY-AMC as substrate after 4 hrs at 30 mins time interval by fluorescence assay
T1 sequence (P28074 whole entry): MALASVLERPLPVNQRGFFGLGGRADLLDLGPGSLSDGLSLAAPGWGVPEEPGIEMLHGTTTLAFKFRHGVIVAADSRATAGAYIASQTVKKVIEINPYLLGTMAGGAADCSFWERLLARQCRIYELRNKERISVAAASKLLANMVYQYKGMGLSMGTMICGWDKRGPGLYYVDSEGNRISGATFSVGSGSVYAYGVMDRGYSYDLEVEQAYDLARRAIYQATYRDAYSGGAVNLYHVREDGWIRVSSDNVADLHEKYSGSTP

[5] = biological target: T2, constitutive 20S proteasome beta5 subunit (Proteasome Macropain subunit MB1) (Homo sapiens, UniProt P28074); assay: Inhibition of human constitutive 20S proteasome beta5 subunit using suc-LLVY-AMC as substrate at 50 nM after 60 to 120 mins by fluorescence assay relative to control; details: probe suc-LLVY-AMC; summary of the method: as §1
T2 sequence (P28074 whole entry): T1 sequence (P28074 whole entry)

Plasmodium falciparum [6] = assay: Inhibition of schizont stage Plasmodium falciparum 20S proteasome beta2 subunit using z-LRR-AMC as substrate at 150 nM after 60 to 120 mins by fluorescence assay relative to control
Plasmodium falciparum [7] = assay: Inhibition of schizont stage Plasmodium falciparum 20S proteasome beta5 using suc-LLVY-AMC as substrate at 150 nM after 60 to 120 mins by fluorescence assay relative to control
Plasmodium falciparum [8] = assay: Growth inhibition of Plasmodium falciparum Dd2 infected in human erythrocytes at 0.5 to 1 nM after 72 hrs by SYBR green 1 dye based fluorescence assay relative to control; type: cell-based; details: Dd2, 72 h, read-out: GI
[9] = biological target: T3, 20S proteasome beta5 subunit (Proteasome Macropain subunit MB1) (Homo sapiens, UniProt P28074); assay: Inhibition of human 20S proteasome beta5 subunit using suc-LLVY-AMC as substrate at 150 nM after 60 to 120 mins by fluorescence assay relative to control; details: probe suc-LLVY-AMC; summary of the method: as §1
T3 sequence (P28074 whole entry): T1 sequence (P28074 whole entry)

Plasmodium falciparum [10] = assay: Inhibition of schizont stage Plasmodium falciparum 20S proteasome beta1 subunit using z-LLE-AMC as substrate at 150 nM after 60 to 120 mins by fluorescence assay relative to control
Plasmodium falciparum [11] = assay: Inhibition of schizont stage Plasmodium falciparum 20S proteasome using suc-LLVY-AMC as substrate at 450 nM after 60 to 120 mins relative to control
Plasmodium falciparum [12] = assay: Inhibition of schizont stage Plasmodium falciparum 20S proteasome beta1 subunit using z-LLE-AMC as substrate at 450 nM after 60 to 120 mins by fluorescence assay relative to control
Plasmodium falciparum [13] = assay: Antimalarial activity against stage V gametocytes of Plasmodium falciparum NF54 infected in human erythrocytes after 72 hrs by mitotracker red based […] assay; type: functional, cell-based; details: NF54, 72 h
Plasmodium falciparum [14] = assay: Inhibition of schizont stage Plasmodium falciparum 20S proteasome beta2 subunit using z-LRR-AMC as substrate at 450 nM after 60 to 120 mins by fluorescence assay relative to control

SMILES	IC50 (HepG2) [nM]	IC50 (Plasmodium falciparum [1]) [nM]	inhibition (Plasmodium falciparum [2]) [%]	inhibition (Plasmodium falciparum [3]) [%]	also measured
CCCCCC(=O)N[C@@H](Cc1ccc(NC(=O)OC(C)(C)C)cc1)C(=O)N[C@@H](CCCC)C(=O)N[C@@H](CC(C)C)C(=O)[C@@]1(C)CO1	80.2	5.55	–	–	–
CCCCCC(=O)N[C@H](Cc1ccc(N)cc1)C(=O)N[C@@H](Cc1ccc(N)cc1)C(=O)N[C@@H](Cc1ccccc1)C(=O)[C@@]1(C)CO1	952	68.2	–	–	–
CCCCCC(=O)N[C@@H](Cc1ccncc1)C(=O)N[C@@H](CCCC)C(=O)N[C@@H](Cc1ccccc1)C(=O)[C@@]1(C)CO1	< 0.283	3.87	–	–	–
CCCCCC(=O)N[C@H](Cc1ccc(N)cc1)C(=O)N[C@@H](Cc1ccc(N)cc1)C(=O)N[C@@H](CC(C)C)C(=O)[C@@]1(C)CO1	0.91	59.6	–	–	–
CCCCCC(=O)N[C@@H](Cc1ccc(N)cc1)C(=O)N[C@@H](CCCC)C(=O)N[C@@H](Cc1ccccc1)C(=O)[C@@]1(C)CO1	3410	81.8	40 to 60	10 to 47	–
CCCCCC(=O)N[C@@H](Cc1ccncc1)C(=O)N[C@@H](CCCC)C(=O)N[C@@H](CC(C)C)C(=O)[C@@]1(C)CO1	< 0.283	3.28	–	–	–
CCCCCC(=O)N[C@@H](Cc1ccc(NC(=O)OC(C)(C)C)cc1)C(=O)N[C@@H](CCCC)C(=O)N[C@@H](Cc1ccccc1)C(=O)[C@@]1(C)CO1	478	5.45	40 to 60	10 to 47	–
CCCCCC(=O)N[C@H](C(=O)N[C@@H](CCCC)C(=O)N[C@@H](CC(C)C)C(=O)[C@@]1(C)CO1)C(C)C	134	4.11	40 to 60	10 to 47	Ki [4]: 3.74 µM; inhibition at 0.05 µM [5]: 89%
CCCCCC(=O)N[C@@H](Cc1ccccc1)C(=O)N[C@@H](CCCC)C(=O)N[C@@H](CC(C)C)C(=O)[C@@]1(C)CO1	22.7	4.04	–	–	–
CCCCCC(=O)N[C@H](C(=O)N[C@@H](CCS(C)(=O)=O)C(=O)N[C@@H](CC(C)C)C(=O)[C@@]1(C)CO1)C(C)C	–	–	40 to 60	10 to 47	inhibition (Plasmodium falciparum [6]): 29%; Ki [4]: 0.375 µM; inhibition (Plasmodium falciparum [7]): 45%; inhibition at up to 0.001 µM (Plasmodium falciparum [8]): < 10%; inhibition at 0.15 µM [9]: 98%; inhibition (Plasmodium falciparum [10]): 16%; inhibition at 0.05 µM [5]: 97%
CCCCCC(=O)NC(Cc1ccc(NC(=O)OC(C)(C)C)cc1)C(=O)N[C@@H](Cc1ccc(NC(=O)OC(C)(C)C)cc1)C(=O)N[C@@H](Cc1ccccc1)C(=O)[C@@]1(C)CO1 (single isomer, unassigned)	45.7	12.2	–	–	–
CCCCCC(=O)N[C@@H](Cc1ccc(N)cc1)C(=O)N[C@@H](CCCC)C(=O)N[C@@H](CC(C)C)C(=O)[C@@]1(C)CO1	6.32	5.99	–	–	–
CCCCCC(=O)N[C@H](Cc1c[nH]c2ccccc12)C(=O)N[C@@H](CCCC)C(=O)N[C@@H](CC(C)C)C(=O)[C@@]1(C)CO1	915	2.92	40 to 60	10 to 47	inhibition at 0.05 µM [5]: ≤ 10%
CCCCCC(=O)N[C@@H](Cc1c[nH]c2ccccc12)C(=O)N[C@@H](Cc1c[nH]c2ccccc12)C(=O)N[C@@H](Cc1ccccc1)C(=O)[C@@]1(C)CO1	346	9.38	40 to 60	10 to 47	–
CCCCCC(=O)N[C@@H](C(=O)N[C@@H](CCCC)C(=O)N[C@@H](CC(C)C)C(=O)[C@@]1(C)CO1)C(C)C	1240	3.27	40 to 60	10 to 47	Ki [4]: 39.2 µM; inhibition (Plasmodium falciparum [11]): 45%; inhibition (Plasmodium falciparum [12]): 6%; inhibition at up to 0.001 µM (Plasmodium falciparum [8]): < 10%; IC50 (Plasmodium falciparum [13]): 130 nM; inhibition (Plasmodium falciparum [14]): 9%; inhibition at 0.05 µM [5]: ≤ 10%
CCCCCC(=O)N[C@@H](Cc1c[nH]c2ccccc12)C(=O)N[C@@H](Cc1c[nH]c2ccccc12)C(=O)N[C@@H](CC(C)C)C(=O)[C@@]1(C)CO1	11.7	3.7	–	–	–
CCCCCC(=O)N[C@@H](Cc1ccccc1)C(=O)N[C@@H](CCCC)C(=O)N[C@@H](Cc1ccccc1)C(=O)[C@@]1(C)CO1	30.8	6.7	–	–	–
CCCCCC(=O)N[C@@H](Cc1c[nH]c2ccccc12)C(=O)N[C@@H](CCCC)C(=O)N[C@@H](Cc1ccccc1)C(=O)[C@@]1(C)CO1	6.41	9.77	–	–	–
CCCCCC(=O)NC(Cc1ccc(NC(=O)OC(C)(C)C)cc1)C(=O)N[C@@H](Cc1ccc(NC(=O)OC(C)(C)C)cc1)C(=O)N[C@@H](CC(C)C)C(=O)[C@@]1(C)CO1 (single isomer, unassigned)	118	13.5	–	–	–
CCCCCC(=O)N[C@@H](Cc1c[nH]c2ccccc12)C(=O)N[C@@H](CCCC)C(=O)N[C@@H](CC(C)C)C(=O)[C@@]1(C)CO1	–	3.11	–	–	–
CCCCCC(=O)N[C@H](Cc1ccncc1)C(=O)N[C@@H](CCCC)C(=O)N[C@@H](CC(C)C)C(=O)[C@@]1(C)CO1	< 0.283	21.8	–	–	–
